Screening data as filed in PubChem.
Rows were chosen to be rich in hits. Some 5.3% of all compounds tested hit in one or more screens of this group.
NALP3 yeast inh = blocks the NALP3 inflammasome reconstituted in yeast. 0.39% of 330,000 active. Yeast reconstituted NLRP3/ASC/caspase-1, beta-gal luminescence, 24 h. inhibition, % at 10 µM. AID 2825;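 active means inhibition of 50% or more; inactive means inhibition below 50%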;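 further: plate controls were induced DMSO wells for no effect and uninduced yeast grown without galactose for full effect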
Calb FLC = affects C. albicans growth with fluconazole; C. albicans CaCi-2 + fluconazole, Alamar Blue growth, 48 h; growth inhibition, % (no concentration beside the values); 0.57% of 300,000 active; AID 1979;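 active means growth inhibition above about 58% in most replicates, limit read from the data, passing the limit was not always enough; inconclusive means exactly half the replicates above a set limit; inactive means most replicates below a set limit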;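 further: all wells also contain fluconazole at 8 µg/ml as a sub-toxic cotreatment; 0% = median of DMSO wells and 100% = median of geldanamycin control wells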
Mdm2 MdmX PPI = inhibitors of human Mdm2/MdmX interaction; AID 485346; O15151+Q00987; SaOS-2 split-luciferase Mdm2/MdmX complementation, luminescence; inhibition, % at 8 µM; 3% of 330,000 active;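 active means inhibition of at least 50% at 8 µM in the primary screen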
Target sequence (O15151 whole entry, looked up): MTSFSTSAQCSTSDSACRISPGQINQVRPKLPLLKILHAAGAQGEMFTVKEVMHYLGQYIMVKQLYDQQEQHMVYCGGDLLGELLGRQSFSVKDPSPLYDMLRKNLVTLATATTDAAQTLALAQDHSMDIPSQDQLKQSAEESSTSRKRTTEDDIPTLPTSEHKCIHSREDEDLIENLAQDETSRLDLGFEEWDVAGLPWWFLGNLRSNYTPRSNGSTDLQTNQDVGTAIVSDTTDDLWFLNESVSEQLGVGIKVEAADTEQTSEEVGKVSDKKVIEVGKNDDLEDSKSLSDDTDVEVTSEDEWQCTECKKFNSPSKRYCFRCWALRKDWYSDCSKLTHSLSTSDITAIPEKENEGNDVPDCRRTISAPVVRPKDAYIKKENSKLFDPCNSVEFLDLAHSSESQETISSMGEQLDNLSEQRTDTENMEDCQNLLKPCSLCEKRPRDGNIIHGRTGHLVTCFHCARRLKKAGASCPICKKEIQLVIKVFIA
Target sequence (Q00987 whole entry, looked up): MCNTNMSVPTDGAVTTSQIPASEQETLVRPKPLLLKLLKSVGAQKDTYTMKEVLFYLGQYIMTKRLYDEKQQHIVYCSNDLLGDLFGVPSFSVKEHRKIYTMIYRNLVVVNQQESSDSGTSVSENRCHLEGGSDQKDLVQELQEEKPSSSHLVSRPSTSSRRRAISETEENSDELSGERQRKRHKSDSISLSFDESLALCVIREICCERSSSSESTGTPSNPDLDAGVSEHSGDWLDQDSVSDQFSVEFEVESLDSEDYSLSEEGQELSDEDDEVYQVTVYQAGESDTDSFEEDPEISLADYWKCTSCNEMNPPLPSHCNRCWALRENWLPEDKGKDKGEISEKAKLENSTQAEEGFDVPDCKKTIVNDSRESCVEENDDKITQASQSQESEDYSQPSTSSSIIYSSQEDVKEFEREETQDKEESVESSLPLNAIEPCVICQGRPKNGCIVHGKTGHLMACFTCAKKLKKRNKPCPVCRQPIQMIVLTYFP
CSC inhib = blocks cancer stem cells | inhibition, % at 7.5 µM | AID 2717 | 1.1% of 300,000 active | cancer stem cell-like cells viability, luminescence; in the data active means inhibition above about 75%; inconclusive means no clear call, values can overlap the other calls; tested in HMLE shEcad cells
Beta apoptosis = beta cell apoptosis inhibition. INS-1E cytokine-induced death, ATP luminescence, 48 h; percent of positive-control rescue, neutral wells zero. protection from apoptosis, % (no concentration beside the values). 0.8% of 300,000 active;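 active means Every replicate reaches about 75%, or at least half do and their mean reaches it too, limit read from the data; inconclusive means At least half of replicates reach the limit but their mean does not; inactive means Under half of replicates reach the limit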;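 further: 0% = cytokine-treated negative control wells and 100% = positive control rescue; higher means more ATP so stronger rescue from cytokine killing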
T cruzi inh = T. cruzi replication inhibition. T. cruzi beta-gal in NIH3T3, luminescence, 90 h. AID 1885. inhibition, % (no concentration beside the values). 1.4% of 300,000 active;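 active means mean inhibition across valid replicates above about 55%, limit read from the data; inconclusive means mean below that limit but half or more replicates reach it; inactive means mean below it, under half of replicates reach it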;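 further: signal also drops with host cell toxicity which is not excluded here; 0% = plate median of DMSO wells and 100% = zero luminescence signal; higher percent means less beta-gal luminescence so fewer parasites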
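Material: NIH/3T3 host cells with β-galactosidase reporter T. cruzi; Input: 5,000 host fibroblasts per well; Medium: DMEM, 2% fetal bovine serum; Compound: 50 nL DMSO compound solution per well; Schedule: 3 h host attachment, then at least 90 h co-culture; Detection: luminescent β-galactosidase signal after 60 min lysis.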
* marks the source's active call; other numbers are inactive results; ? = inconclusive; . = no result given.

SMILES | NALP3 yeast inh | Calb FLC | Mdm2 MdmX PPI | CSC inhib | Beta apoptosis | T cruzi inh
Cc1ccc(NC(=O)CSc2nc3ccccc3c(=O)n2CCCC(=O)NCC2CCCO2)cc1 (stereo not given) | 1 | 0 | 21 | -15 | -3 | -9
COCCNC(=O)NC1(C(F)(F)F)Oc2ccc(Cl)cc2O1 (stereo not given) | 17 | -22 | 19 | 75* | -2 | -1
CCc1nnc(NC(=O)CN2CCN(c3nc(-c4ccccc4)cs3)CC2)s1 | 14 | 90* | 0 | -7 | 3 | 14
COc1ccc(-c2ccc([C@H]3[C@@H]4C=CCC[C@@]4(C)C(=O)N3Cc3ccccc3)c(F)c2)cc1 | 7 | -13 | 45 | 54 | 85* | 52
Cc1cccc(NS(=O)(=O)c2cc(C(=O)N3CCc4ccccc4C3)ccc2Cl)c1C | 26 | 2 | 21 | 7 | 10 | 60*
CN(/N=C/c1ccc2c(c1)OCO2)c1ccccc1 | 1 | 4 | -100 | 21 | 0 | -3
O=[N+]([O-])c1ccc(Sc2nccn2Cc2ccccc2)c([N+](=O)[O-])c1 | 25 | 1 | 44 | 46 | -1 | 65*
S=C(Nc1ccc(Br)cc1)N1CCn2cccc2C1c1cccnc1 (stereo not given) | . | -4 | . | . | . | 79*
CC1CCCCC1NS(=O)(=O)c1ccc(S(=O)(=O)NCc2ccncc2)cc1 (stereo not given) | 6 | -7 | -2 | . | 77* | -23
COc1ccc2c(c1)C(=O)N(c1ccccc1OC)C(=O)C2(C)C | 30 | 0 | 20 | -4 | 2 | -4
Cc1nc2c(C(=O)NCCC(C)C)c[nH]n2c(=O)c1Cc1ccccc1F | 16 | 85* | 12 | 58 | 3 | -1
CC[C@H](C)[C@H](NC(N)=O)C(=O)Nc1ccc(C)cc1 | -12 | -11 | -13 | -12 | 0 | -6
C=CCN1C(=O)N/C(=C/c2ccc(N3CCOCC3)o2)C1=O | 27 | 67 | 42 | 15 | 109* | 48
C/C(=N/NC(=O)c1ccc(-c2ccccc2)cc1)c1cc(O)cc(O)c1 | 14 | 5 | 7 | 96* | 0 | .
COc1ccc(N2CCN(C(=O)CSc3nnc4n3C(C)(C)Cc3ccccc3-4)CC2)cc1 | -3 | -1 | 21 | -3 | 6 | 36
C[C@H]1CN([C@@H](C)CO)C(=O)Cc2cc(NC(=O)CCC(F)(F)F)ccc2O[C@H]1CN(C)Cc1ccc(C(F)(F)F)cc1 | 6 | . | 29 | 2 | 10 | .
COCCNC(=S)NNC(=O)c1cc(C2CC2)nc2ccccc12 | 15 | 5 | -6 | -7 | 12 | -5
O=C(NCCc1ccccc1)c1c(O)c2cccc3c2n(c1=O)CC3 | -6 | 90* | 18 | -2 | -3 | -7
O=C1CCCc2c1nc(-c1ccc([N+](=O)[O-])cc1)n2O | 16 | 0 | 9 | -6 | -20 | -10
COc1ccc(C(=O)NC(=S)NNC(=O)c2ccccc2C)cc1 | 25 | 101* | 37 | 14 | 10 | -13
CCCc1c(O)nc(SC2CC(=O)N(c3ccc(C)c(Cl)c3)C2=O)[nH]c1=O (stereo not given) | 0 | -5 | 16 | -5 | -1 | -6
CCN1CCc2c(OCC(=O)Nc3ccc4c(c3)OCCO4)cccc2C1=O | -8 | 6 | -4 | 5 | 4 | -14
COc1ccc(CNC(=O)C2CCCN(Cc3nc(-c4cccc(C)c4)oc3C)C2)cc1 (stereo not given) | 16 | -11 | 26 | -5 | 3 | 56*
S=C1Cc2ccccc2N1 | . | 63 | . | . | . | 60*
Cc1nnsc1S(=O)c1ccc(Cl)c(Cl)c1 (stereo not given) | 12 | 10 | 30 | . | . | 39
SMILES | NALP3 yeast inh | Calb FLC | Mdm2 MdmX PPI | CSC inhib | Beta apoptosis | T cruzi inh
Cc1cc2nc3n(c2cc1C)CCCN3 | 7 | -2 | 14 | -3 | 1 | 67*
O=C(O)C[C@H](O)C[C@H](O)/C=C/c1c(C2CC2)nc2ccccc2c1-c1ccc(F)cc1 | . | 103* | . | . | . | 2
CC(C)(C)N1CC(c2nc3ccccc3n2CCOc2ccccc2)CC1=O (stereo not given) | 11 | -13 | 15 | -8 | -2 | 12
CCS(=O)(=O)c1ccc(O)c(NC(=O)c2cc(OC)c(OC)c(OC)c2)c1 | 11 | -6 | 16 | -1 | 0 | -8
O=[N+]([O-])C(/C=C(/Cl)[N+](=O)[O-])=C(N1CCCCC1)N1CCCCC1 | 31 | -2 | 26 | -18 | -33 | 55*
Cc1ccc2oc(=O)c3cc(C(=O)NCCN4CCN(C)CC4)sc3c2c1 | 17 | 6 | -8 | 31 | 4 | -9
Cc1cccc2c1NC(=O)C2(c1ccc(O)cc1)c1ccc(O)cc1 | -3 | -6 | 20 | . | -1 | 23
